Experimental data from ChEMBL document CHEMBL4376902, “CN128: A New Orally Active Hydroxypyridinone Iron Chelator” (J Med Chem, 2020).
One block for each compound: values may come before it. Active and inactive are the calls of the source. The calls are words filed in the database; no cut-off is given here.

Assays:
[1] = tested on: Rattus norvegicus; experiment: Iron scavenging activity in 59Fe-ferritin-loaded rat assessed as iron mobilization level at 450 umol/kg, po dosed 1 hr after 59Fe-ferritin injection and measured 24 hrs after 59Fe-ferritin injection by gamma counting method relative to control; format: functional
Outline: (§1)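 Male SD rats, 300 g, fasted overnight, given about 1 μC 59Fe-ferritin i.v. under isoflurane. Chelator gavaged 1 h later, then rats housed in metabolic cages; food returned 1 h after dosing. Killed 24 h after 59Fe-ferritin. Urine, faeces, liver and gut gamma-counted. 8 rats per condition.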

[2] = Toxicity in Sprague-Dawley rat assessed as induction of mortality at 200 mg/kg, po dosed once daily for 2 months as 5 days per week schedule; format: organism-based; conditions: in vivo, 120 h
[3] = Toxicity in Sprague-Dawley rat assessed as induction of histopathological changes in thymus at 25 to 116 mg/kg, po dosed daily for 4 weeks and measured after additional 4 weeks period in absence of drug; format: organism-based; conditions: in vivo, 672 h
[4] = Toxicity in Sprague-Dawley rat assessed as induction of histopathological changes in pancreas at 25 to 116 mg/kg, po dosed daily for 4 weeks and measured after additional 4 weeks period in absence of drug; format: organism-based; conditions: in vivo, 672 h
[5] = Toxicity in Sprague-Dawley rat assessed as induction of histopathological changes in bone marrow at 25 to 116 mg/kg, po dosed daily for 4 weeks and measured after additional 4 weeks period in absence of drug; format: organism-based; conditions: in vivo, 672 h
[6] = tested on: Rattus norvegicus; experiment: Iron scavenging activity in 59Fe-ferritin-loaded rat assessed as iron mobilization level at 150 to 450 umol/kg, po dosed 1 hr after 59Fe-ferritin injection and measured 24 hrs after 59Fe-ferritin injection by gamma counting method relative to control; format: functional, organism-based; outline: as §1
[7] = Metal chelating activity assessed as iron chelation
Outline: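 Automated spectrophotometric titration at ca. 40 µM iron complex, 50 mm path. pH raised in 0.1-unit steps with 0.1 M KOH, 3 min equilibration per step, up to pH 12.0. Competition with metal hydrolysis species; spectra fitted over 400-700 nm using literature hydrolysis constants to give stability constants.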

[8] = Drug uptake in rat bile treated with 150 umol/kg, po (R) -3,4-Dihydroxy-1-(1 -hydroxy-3-phenylpropan-2-yl)-2-methyl- pyridin-1-ium Chloride assessed as compound formation by LC/TOF/MS/MS analysis; format: ADME, organism-based; conditions: in vivo
Outline: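 Bile collected from rats after an oral dose of 150 μmol/kg. Metabolites characterised by β-glucuronidase hydrolysis and LC-TOFMS/MS. M2/M1 ratio followed over 8 h.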

[9] = tested on: Mus musculus; experiment: Toxicity in mouse assessed as reduction in neutrophils counts at 200 mg/kg, po dosed once daily for 2 months as 5 days per week schedule; conditions: in vivo, 120 h
[10] = tested on: Mus musculus; experiment: Toxicity in mouse assessed as reduction in total white cell counts at 200 mg/kg, po dosed once daily for 2 months as 5 days per week schedule; conditions: in vivo, 120 h
[11] = tested on: Mus musculus; experiment: Toxicity in mouse assessed as increase in reticulocyte population at 200 mg/kg, po dosed once daily for 2 months as 5 days per week schedule; conditions: in vivo, 120 h
[12] = tested on: Mus musculus; experiment: Toxicity in mouse assessed as reduction in eosinophils counts at 200 mg/kg, po dosed once daily for 2 months as 5 days per week schedule; conditions: in vivo, 120 h
[13] = tested on: Mus musculus; experiment: Toxicity in mouse assessed as effect on platelet population at 200 mg/kg, po dosed once daily for 2 months as 5 days per week schedule; conditions: in vivo, 120 h
[14] = Drug metabolism in rat liver microsomes assessed as oxidative metabolism incubated for 1 hr relative to deferiprone; format: ADME, Microsome
[15] = tested on: Mus musculus; experiment: Toxicity in mouse assessed as reduction in erythrocyte population at 200 mg/kg, po dosed once daily for 2 months as 5 days per week schedule; conditions: in vivo, 120 h
[16] = Drug metabolism in rat liver microsomes assessed as glucuronidation incubated for 1 hr relative to deferiprone; format: ADME, Microsome
Outline: (§2)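 Compound incubated 1 h with rat or human liver microsomes, n = 4, mean ± SD. Glucuronide formed given as percentage of total chelator added. Oxidative metabolism assessed separately.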

[17] = tested on: Mus musculus; experiment: Toxicity in mouse assessed as reduction in monocytes counts at 200 mg/kg, po dosed once daily for 2 months as 5 days per week schedule; conditions: in vivo, 120 h
[18] = Drug metabolism in human liver microsomes assessed as glucuronidation incubated for 1 hr relative to deferiprone; format: ADME, Microsome; outline: as §2
[19] = Drug metabolism in human liver microsomes assessed as oxidative metabolism incubated for 1 hr relative to deferiprone; format: ADME, Microsome
[20] = tested on: Mus musculus; experiment: Toxicity in mouse assessed as reduction in lymphocytes counts at 200 mg/kg, po dosed once daily for 2 months as 5 days per week schedule; conditions: in vivo, 120 h

Structure (SMILES): CCc1c(O)c(O)cc[n+]1CCO.[Cl-]
Activity [1]: 2.4%

Structure (SMILES): Cc1c(O)c(O)cc[n+]1[C@@H](CO)C(C)C.[Cl-]
Activity [1]: 8%

Structure (SMILES): CCc1c(O)c(O)cc[n+]1[C@H](CO)CC(C)C.[Cl-]
Activity [1]: 10.3%

Structure (SMILES): Cc1c(O)c(O)cc[n+]1CCO.[Cl-]
Activity [1]: 4%

Structure (SMILES): CCc1c(O)c(O)cc[n+]1[C@H](CO)Cc1ccccc1.[Cl-]
Activity [1]: 13.1%

Structure (SMILES): CCc1c(O)c(O)cc[n+]1[C@H](CO)[C@@H](C)CC.[Cl-]
Activity [1]: 5.5%

Structure (SMILES): CCc1c(O)c(O)cc[n+]1[C@@H](CO)C(C)C.[Cl-]
Activity [1]: 10.6%

Structure (SMILES): CCc1c(O)c(O)cc[n+]1[C@H](C)CO.[Cl-]
Activity [1]: 10.5%

Structure (SMILES): CC[C@H](C)[C@@H](CO)[n+]1ccc(O)c(O)c1C.[Cl-]
Activity [1]: 10.8%

Structure (SMILES): Cc1c(O)c(O)cc[n+]1[C@@H](C)CO.[Cl-]
Activity [1]: 11.9%

Structure (SMILES): Cc1c(O)c(=O)ccn1C [DEFERIPRONE]
Activity [2]: Non-Toxic
Activity [3]: Non-Toxic
Activity [1]: 11.8%
Activity [4]: Non-Toxic
Activity [5]: Non-Toxic

Structure (SMILES): CCc1c(O)c(O)cc[n+]1[C@@H](C)CO.[Cl-]
Activity [1]: 16%

Structure (SMILES): CCc1c(O)c(O)cc[n+]1[C@H](CO)C(C)C.[Cl-]
Activity [1]: 7.9%

Structure (SMILES): Cc1c(O)c(O)cc[n+]1[C@H](C)CO.[Cl-]
Activity [1]: 6.5%

Structure (SMILES): CCc1c(O)c(O)cc[n+]1[C@@H](CO)CC(C)C.[Cl-]
Activity [1]: 13.6%

Structure (SMILES): Cc1c(O)c(O)cc[n+]1[C@H](CO)C(C)C.[Cl-]
Activity [6]: Dose-dependent effect
Activity [1]: 18.7%

Structure (SMILES): Cc1c(O)c(O)cc[n+]1[C@@H](CO)CC(C)C.[Cl-]
Activity [1]: 8.2%

Structure (SMILES): CCc1c(O)c(O)cc[n+]1[C@@H](CO)Cc1ccccc1.[Cl-]
Activity [6]: Dose-dependent effect
Activity [1]: 22.3%

Activity [7]: inactive
Drug uptake [8]: Metabolite_Detected
Structure (SMILES): Cc1c(O[C@@H]2O[C@H](C(=O)O)[C@@H](O)[C@H](O)[C@H]2O)c(=O)ccn1[C@@H](CO)Cc1ccccc1

Structure (SMILES): Cc1c(O)c(O)cc[n+]1[C@H](CO)Cc1ccccc1.[Cl-]
Activity [9]: Non-Toxic
Activity [10]: Non-Toxic
Activity [11]: Non-Toxic
Activity [12]: Non-Toxic
Activity [2]: Non-Toxic
Activity [13]: Non-Toxic
Drug metabolism [14]: Metabolite_Detected
Activity [15]: Non-Toxic
Drug metabolism [16]: Metabolite_Detected
Activity [17]: Non-Toxic
Drug metabolism [18]: Metabolite_Detected
Activity [1]: 12.8%
Drug metabolism [19]: Metabolite_Detected
Activity [20]: Non-Toxic

Structure (SMILES): Cc1c(O)c(O)cc[n+]1[C@H](CO)CC(C)C.[Cl-]
Activity [1]: 5.8%

Activity [7]: Active
Drug uptake [8]: Metabolite_Detected
Structure (SMILES): Cc1c(O)c(=O)ccn1[C@@H](CO[C@@H]1O[C@H](C(=O)O)[C@@H](O)[C@H](O)[C@H]1O)Cc1ccccc1
